Series [1] addresses 211 bp double-stranded DNA. Briefly: EMSA, 211 bp ds DNA. It is filed as binding. Particulars: read-out: Kd, 211 bp ds, with 1 mM DTT, 50 mM Tris–HCl pH 8.0, 50 mM NaCl, 0.1% triton X-100, 2 h at 22°C, phosphor screen. The gist of the method: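 211 bp fragment PCR-amplified from a DraI/BamHI digest of pUC(357.4) and 5′-32P end-labelled with T4 kinase at 37°C. Binding ran 2 h at 22°C in Tris–HCl pH 8.0 buffer with EDTA, AEBSF, 1 mM DTT, 50 mM NaCl and 0.1% triton X-100. Gels were 6% native polyacrylamide in 0.5× TEG at 70 V. Dried gels went onto a phosphor screen, and radioactive signals were quantified for affinity.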

Series [2] concerns 146 bp double-stranded DNA. Briefly: EMSA, 146 bp ds DNA. It is filed as binding. Particulars: DNA 26 nM, 2- to 128-fold molar excess of protein. In outline: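 146 bp fragment made by PCR on a pUC(357.4) digest template and 5′-end labelled with 32P-ATP/T4 polynucleotide kinase at 37°C. Protein fragments incubated with labelled DNA for 2 h at 22°C in 50 mM Tris–HCl pH 8.0, 1 mM EDTA, 1 mM AEBSF, 1 mM DTT, 50 mM NaCl, 0.1% triton X-100. Resolved on pre-run 6% native polyacrylamide (29:1) in 0.5× TEG at 70 V. Complexes detected by autoradiography of dried gels at –80°C.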

Series [3] deals with 35 bp double-stranded DNA. Nature of the series: EMSA, 35 bp ds DNA. Type of series: binding. The conditions noted are these: read-out: Kd, 35 bp ds, without DTT, 50 mM Tris–HCl pH 8.0, 50 mM NaCl, 2 h at 22°C, DNA 26 nM.
The target of series [4] is 35 bp Nick. Briefly: EMSA, 35 bp DNA with nick. It is filed as binding. The conditions noted are these: read-out: Kd, 35 bp Nick, without DTT, 50 mM Tris–HCl pH 8.0, 50 mM NaCl, 2 h at 22°C. The gist of the method:
(§1)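 35-mer substrates (ss, GT mismatch, nick, gap, 3′-biotinylated duplex) made by annealing oligonucleotides in 10 mM Tris–HCl pH 8, 1 mM EDTA, 200 mM NaCl: 90°C 10 min, then slow cooling. Annealing checked on native gels. 5′-32P kinase labelling at 25°C. Incubation 2 h at 22°C in 50 mM Tris–HCl pH 8.0, 50 mM NaCl, with or without 1 mM DTT. Native 6% gels; phosphor-screen quantification for affinity.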

Series [5] deals with 35 bp mismatch GT. Nature of the series: EMSA, 35 bp DNA with GT mismatch. It is filed as binding. The conditions noted are these: read-out: Kd, 35 bp mismatch GT, without DTT, 50 mM Tris–HCl pH 8.0, 50 mM NaCl, 2 h at 22°C. The gist of the method: as §1
Series [6] deals with 35 bp Gap. Nature of the series: EMSA, 35 bp DNA with gap. Type of series: binding. The conditions noted are these: read-out: Kd, 35 bp Gap, without DTT, 50 mM Tris–HCl pH 8.0, 50 mM NaCl, 2 h at 22°C. In outline:
as §1

Series [7] concerns the target 35 bp ss. Briefly: EMSA, 35 nt single-stranded DNA. It is filed as binding. Particulars: read-out: Kd, 35 bp ss, without DTT, 50 mM Tris–HCl pH 8.0, 50 mM NaCl, 2 h at 22°C. The gist of the method:
as §1

The subject of series [8] is 35 bp ds with a 3′ terminal biotin. Briefly: EMSA, 35 bp ds DNA with one 3′ terminal biotin. It is filed as binding. The gist of the method:
as §1

Series [9] is described as follows: aggregation / stability of Rad9 fragments in solution. Type of series: physicochemical. Particulars: after three days at 0.2 mM and 30°C; MES 50 mM, NaCl 50 mM, 2 mM TCEP, pH 6.
The conditions of series [10]: ref [23]; cited from earlier work.

B1: ScRad9[754–947]: fragment 754–947 of Saccharomyces cerevisiae Rad9, tandem tudor domain (protein)
chain: GKDSKEQSYVFPEGIRTADNSFLSKDDIIFGNAVWCQYTWNYKFYPGILLEVDTNQDGCWIYFETGRSLTKDEDIYYLDIRIGDAVTFDGNEYVVVGLECRSHDLNIIRCIRGYDTVHLKKKNASGLLGKRTLIKALSSISLDLSEWAKRAKIILEDNEKNKGDAYRYLRHPIRGRKSMTNVLSPKKHTDDEKD
With B1, the Kd in [1] is 500 ± 70 nM; in series [3], 960 ± 80 nM; in series [4], 620 ± 60 nM; in [5], 890 ± 70 nM; in series [6] it was 960 ± 130 nM; in [7], 2500 ± 180 nM. Also, the Kd in [8] (read-out: Kd, 35 bp ds with a 3′ terminal biotin, EMSA, with 1 mM DTT, 50 mM Tris–HCl pH 8.0, 50 mM NaCl, 2 h at 22°C) is 830 ± 50 nM. In addition, the “interaction with 146 bp ds DNA by gel retardation” value in series [2] is given as “forms complexes”. The “effect of biotin on affinity for the oligonucleotide” value in series [8] (35 bp ds, biotinylated at one or two 3′-OH ends, no streptavidin) is recorded as “does not modify the affinity”. Further, the “fraction of fragment aggregated” value in [9] worked out at 50%. For the same molecule, the heat transition midpoint in [10] is 52 °C.

(Values after article PMC2034471 (Nucleic Acids Research, 2007).)
